Data published in ChEMBL document CHEMBL1649291, “ADS-J1 inhibits human immunodeficiency virus type 1 entry by interacting with the gp41 pocket region and blocking fusion-active gp41 core formation” (Antimicrob Agents Chemother, 2009).
The source made the active and inactive calls. The calls are words filed in the database; no cut-off is given here. Peptide text beside a SMILES is read from it.

Key:
[1] = test system: Human immunodeficiency virus 1; assay: Binding affinity to IQNI7 pocket of HIV1 3B gp41 at 1 uM after 30 mins by SPR assay
[2] = test system: Human immunodeficiency virus 1; details: 3B, 1 uM
[3] = test system: Human immunodeficiency virus 1; details: 3B, 1 uM; remark: listed apart in the source
[4] = test system: Human immunodeficiency virus 1; assay: Antiviral activity against HIV1 3B infected in human MT2 cells assessed as inhibition of viral p24 antigen production at 5 uM after 8 hrs by ELISA
[5] = test system: Human immunodeficiency virus 1; assay: Binding affinity to IQ pocket of HIV1 3B gp41 at 1 uM after 30 mins by SPR assay
MT2 [6] = assay: Inhibition of to HIV1 3B gp120 binding to CD4-positive human MT2 cells at 10 ug/ml by ELISA; type: cell-based; details: Human immunodeficiency virus 1
[7] = Inhibition of PIE7 binding to HIV1 3B gp41 after 30 mins by ELISA; design: species or system Human immunodeficiency virus 1
MT2 [8] = assay: Inhibition of HIV1 3B gp41-mediated cell-cell fusion between viral envelope expressing virus-infected human H9 cells to human MT2 cells at 10 uM treated 30 mins before viral infection by fluorescence assay; type: cell-based; details: Human immunodeficiency virus 1
[9] = (§1) Inhibition of HIV1 3B gp41 fusion-active core formation after 30 mins by sandwich ELISA; design: species or system Human immunodeficiency virus 1
Summary of the method: (§2)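 After 30 min at 37°C, mixtures added to wells coated with anti-6-HB rabbit IgG (10 µg/ml); detected with MAb NC-1, biotin anti-mouse IgG, SA-HRP, TMB at A450. Triplicates; percent inhibition calculated.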

[10] = test system: Human immunodeficiency virus 1; assay: as §1; summary of the method: as §2
[11] = test system: Human immunodeficiency virus 1; assay: Inhibition of preformed HIV1 3B gp41 fusion-active core formation at 40 to 100 uM after 30 mins by N-PAGE
Summary of the method: (§3)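 Native PAGE: N36 incubated with compound or PBS (or, for the preformed case, N36 with C34) at 37°C 30 min before adding the third component; final peptides 40 µM, compounds 100 µM; further 30 min 37°C. Mixed 1:1 with native sample buffer, run on 18% Tris-glycine gels at 125 V, room temperature, 2 h; Coomassie staining.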

[12] = test system: Human immunodeficiency virus 1; assay: Inhibition of HIV1 3B gp41 fusion-active core formation after 30 mins by N-PAGE; summary of the method: as §3
[13] = test system: Human immunodeficiency virus 1; assay: Antiviral activity against HIV1 3B infected in human MT2 cells assessed as inhibition of viral p24 antigen production at 5 uM after 1 hr by ELISA
[14] = test system: Human immunodeficiency virus 1; assay: Binding affinity to HIV1 3B gp41 assessed as effect on N36K574D-C34D632K complex formation at 40 to 100 uM after 30 mins by N-PAGE
[15] = test system: Human immunodeficiency virus 1; assay: Binding affinity to HIV1 3B gp41 assessed as alteration of structural configuration of N36-C34 complex at 10 to 40 uM after 30 mins by spectroscopy
Summary of the method: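 CD spectroscopy in PBS pH 7.2: N36 preincubated with compound or PBS 37°C 30 min, then C34 added and incubated a further 30 min at 37°C; final peptides 10 µM each, compound 40 µM. Spectra at room temperature, 0.1-cm path, blank-subtracted; α-helix content from mean residue ellipticity at 222 nm relative to −33,000 deg cm2 dmol−1.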

MT2 [16] = assay: Inhibition of HIV1 3B gp41-mediated cell-cell fusion between viral envelope expressing human virus-infected H9 cells to human MT2 cells at 10 uM by fluorescence assay; type: cell-based; details: Human immunodeficiency virus 1
Summary of the method: (§4)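 Dye-transfer fusion: calcein-AM-labeled H9/HIV-1 IIIB cells cocultured with MT-2 cells (1:5) at 37°C for 2 h; compound at 10 µM either present throughout, or preincubated with H9/HIV-1 IIIB or with MT-2 cells 37°C 30 min then removed by two washes before adding partner cells. Fused and unfused labeled cells counted by fluorescence microscopy; triplicates, mean ± SD.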

MT2 [17] = assay: Inhibition of HIV1 3B gp41-mediated cell-cell fusion between viral envelope expressing virus-infected human H9 cells to human MT2 cells at 10 uM treated before addition of human MT2 cells measured after drug washout by fluorescence assay; type: cell-based; details: Human immunodeficiency virus 1; summary of the method: as §4
[18] = test system: Human immunodeficiency virus 1; assay: Inhibition of preformed HIV1 3B gp41 fusion-active core formation at 40 to 100 uM after 30 mins by sandwich ELISA
[19] = biological target: C-X-C chemokine receptor type 4 (Homo sapiens) (UniProt P61073); assay: Inhibition of MAb12G5 binding to CXCR4 in human CEM cells at 25 uM by ELISA; type: cell-based; details: CCRF-CEM
Chain of C-X-C chemokine receptor type 4 (Homo sapiens) (P61073 whole entry, the tested form may be a part): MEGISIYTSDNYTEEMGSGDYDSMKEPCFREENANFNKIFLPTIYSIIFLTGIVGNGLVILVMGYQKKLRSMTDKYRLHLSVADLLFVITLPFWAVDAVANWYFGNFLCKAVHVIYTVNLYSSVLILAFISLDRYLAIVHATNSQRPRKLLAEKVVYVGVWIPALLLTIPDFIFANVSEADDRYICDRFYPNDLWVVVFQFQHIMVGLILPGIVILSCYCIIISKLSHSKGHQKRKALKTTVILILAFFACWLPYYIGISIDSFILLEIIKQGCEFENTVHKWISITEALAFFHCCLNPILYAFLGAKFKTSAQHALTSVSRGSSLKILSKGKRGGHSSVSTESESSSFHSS

MT2 [20] = assay: Inhibition of HIV1 3B gp41-mediated cell-cell fusion between viral envelope expressing virus-infected human H9 cells to human MT2 cells at 10 uM measured after drug washout by fluorescence assay; type: cell-based; details: Human immunodeficiency virus 1; summary of the method: as §4
[21] = test system: Human immunodeficiency virus 1; assay: Induction of alteration of preformed structural configuration of N36-C34 complex in HIV1 3B gp41 at 10 to 40 uM after 30 mins by spectroscopy
Summary of the method: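 Preformed-complex CD control: N36 and C34 incubated together 37°C 30 min, then compound or PBS added for a further 30 min at 37°C; final peptides 10 µM each, compound 40 µM, in PBS pH 7.2. Spectra at room temperature, blank-subtracted; helicity from 222 nm ellipticity versus −33,000 deg cm2 dmol−1.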

Q: Which results are given for `c1cc(CN2CCCNCCNCCCNCC2)ccc1CN1CCCNCCNCCCNCC1`?
A: Activity [1]: inactive; inhibition [2]: Active; inhibition [3]: inactive

Q: For `Cc1cn([C@H]2C[C@H](N=[N+]=[N-])[C@@H](CO)O2)c(=O)[nH]c1=O`, which inhibition [4] is on record?
A: inactive

Q: For `CC[C@H](C)[C@H](NC(=O)[C@H](CCC(=O)O)NC(=O)[C@H](CC(N)=O)NC(=O)[C@H](CCC(=O)O)NC(=O)[C@@H](NC(=O)[C@H](CCCCN)NC(=O)[C@H](CCCCN)NC(=O)[C@H](CCC(N)=O)NC(=O)[C@H](CCCCN)NC(=O)[C@H](CO)NC(=O)[C@H](CCC(=O)O)NC(=O)[C@@H](NC(=O)[C@H](CCC(=O)O)NC(=O)[C@H](CCC(=O)O)NC(=O)[C@@H](NC(=O)[C@H](CCCCN)NC(=O)[C@H](CC(=O)O)NC(=O)[C@H](CCC(=O)O)NC(=O)[C@@H](NC(=O)[C@H](CCC(N)=O)NC(=O)[C@H](CCCCN)NC(=O)[C@H](CCSC)NC(=O)[C@@H](N)CCCNC(=N)N)[C@@H](C)CC)[C@@H](C)CC)[C@@H](C)CC)[C@@H](C)CC)C(=O)N[C@@H](C)C(=O)N[C@@H](CCCNC(=N)N)C(=O)N[C@H](C(=O)N[C@@H](CCCCN)C(=O)N[C@@H](CCCCN)C(=O)O)[C@@H](C)CC`, which Activity [5] is on record?
A: inactive

Q: With `CN1C(=O)[C@@H](c2cc(Cl)c(O)c(Cl)c2)NC(=O)[C@@H]2NC(=O)[C@@H](c3cc(Cl)c(O)c(Cl)c3)NC(=O)[C@H](NC(=O)C(=O)c3cc(Cl)c(O)c(Cl)c3)Cc3c[nH]c4c(cccc34)-c3cc2cc(c3O)Oc2ccc(cc2)C[C@H]1C(=O)N[C@@H](C(=O)O)c1ccc(O)cc1` as the molecule, how does the inhibition (MT2 [6]) read?
A: Active

Q: What does the source list for `COc1ccc(S(=O)(=O)O)cc1/N=N/c1c(S(=O)(=O)O)cc2cc(Nc3nc(Nc4ccccc4)nc(Nc4cc(C)c(/N=N/c5cc(S(=O)(=O)O)cc6cc(S(=O)(=O)O)cc(O)c56)cc4OC)n3)ccc2c1O`?
A: IC50 [7]: 680 nM; inhibition (MT2 [8]): inactive; IC50 [9]: 3360 nM; inhibition [10]: Dose-dependent effect; inhibition [11]: inactive; inhibition [12]: Dose-dependent effect; inhibition (MT2 [6]): inactive; inhibition [13]: Active; Activity [1]: Active; Activity [14]: inactive; Activity [15]: Active; inhibition (MT2 [16]): Active; inhibition (MT2 [17]): 80%; inhibition [18]: inactive; inhibition [19]: 18%; inhibition (MT2 [20]): 50%; Activity [21]: inactive

Q: With `N=C(N)NCCC[C@H](NC(=O)[C@H](CS)NC(=O)[C@H](CCCCN)NC(=O)[C@H](CCCNC(=N)N)NC(=O)[C@H](Cc1ccc(O)cc1)NC(=O)[C@H](CS)NC(=O)[C@H](Cc1ccc(O)cc1)NC(=O)CNC(=O)[C@H](CCCCN)NC(=O)[C@H](Cc1ccc(O)cc1)NC(=O)[C@H](CS)NC(=O)[C@H](CCCCN)NC(=O)[C@H](CCCNC(=N)N)NC(=O)[C@H](Cc1ccc(O)cc1)NC(=O)[C@H](CS)NC(=O)[C@H](Cc1c[nH]c2ccccc12)NC(=O)[C@H](CCCNC(=N)N)NC(=O)[C@@H](N)CCCNC(=N)N)C(=O)O` (H-RRWCYRKCYKGYCYRKCR-OH) as the molecule, how does the inhibition [19] read?
A: Active
